Values after ≈ are worked out from the molar mass of the structure shown. Active and inactive are the calls of the source. No rule for the calls is given here.
Assays:
Assay type in all cases: functional
Nakaseomyces glabratus [1] = assay: Antifungal activity against Candida glabrata ATCC 48435 at 16 ug/ml after 48 to 72 hrs by broth microdilution method
Candida albicans [2] = assay: Antifungal activity against Candida albicans ATCC 10231 at 62 ug/ml after 48 to 72 hrs by broth microdilution method
Nakaseomyces glabratus [3] = assay: Antifungal activity against Candida glabrata ATCC 48435 after 48 to 72 hrs by broth microdilution method
In short: (§1)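 Broth microdilution per NCCLS. Organisms were subcultured on Sabouraud agar. Inoculum was 5–7 colonies from YM agar in sterile water, adjusted to 0.5 McFarland at 530 nm (1–5×10⁶ cells/mL stock), held 30 min at RT, then diluted 1:50 in HEPES-buffered RPMI 1640. DMSO stocks were twofold-diluted, with final DMSO ≤1%. Plates ran 48–72 h at 35 °C, humid. MIC is the lowest concentration giving ≥80% growth reduction vs drug-free wells, scored visually. Fluconazole or amphotericin B ran as drug control.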

Candida albicans [4] = assay: Antifungal activity against Candida albicans ATCC 10231 after 48 to 72 hrs by broth microdilution method; in short: as §1
Nakaseomyces glabratus [5] = assay: Antifungal activity against Candida glabrata ATCC 48435 at 31 ug/ml after 48 to 72 hrs by broth microdilution method
Candida albicans [6] = assay: Antifungal activity against Candida albicans ATCC 10231 at 16 ug/ml after 48 to 72 hrs by broth microdilution method

O=C1NC(=O)C(/C=N/NC(=O)c2ccc([N+](=O)[O-])cc2)C(=O)N1
inhibition at 16 µg/mL (Nakaseomyces glabratus [1]): < 50% | inhibition at 62 µg/mL (Candida albicans [2]): < 50% | MIC80 (Nakaseomyces glabratus [3]): 16 µg/mL (≈ 50.1 µM) | MIC80 (Candida albicans [4]): 62 µg/mL (≈ 194 µM)

CN/N=C(\C)C1C(=O)NC(=O)NC1=O
inhibition at 31 µg/mL (Nakaseomyces glabratus [5]): < 50% | MIC80 (Nakaseomyces glabratus [3]): 31 µg/mL (≈ 156 µM) | MIC80 (Candida albicans [4]): inactive

Cc1ccc(S(=O)(=O)N/N=C/C2C(=O)NC(=O)NC2=O)cc1
inhibition at 16 µg/mL (Candida albicans [6]): < 50% | MIC80 (Nakaseomyces glabratus [3]): inactive | MIC80 (Candida albicans [4]): 16 µg/mL (≈ 49.3 µM)
